Screening results from PubChem.
Arbovirus inh – antivirals against arbovirus infection | 0.37% of 200,000 active | arbovirus infection cell-based antiviral screen | inhibition, % at 10 µM | AID 1251; in the data active = inhibition above about 30%
TNAP act hiacc – TNAP (human) activation, high acceptor; P05186; purified TNAP, CDP-star luminescence, 1 M DEA, 30 min; hits give high values; 0 = EDTA background, 1 = DMSO-only activity; activation factor at 20 µM; 200,000 tested, under 10 active;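 active = activation factor at least 2 at 20 µM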
Target sequence (P05186 whole entry, looked up): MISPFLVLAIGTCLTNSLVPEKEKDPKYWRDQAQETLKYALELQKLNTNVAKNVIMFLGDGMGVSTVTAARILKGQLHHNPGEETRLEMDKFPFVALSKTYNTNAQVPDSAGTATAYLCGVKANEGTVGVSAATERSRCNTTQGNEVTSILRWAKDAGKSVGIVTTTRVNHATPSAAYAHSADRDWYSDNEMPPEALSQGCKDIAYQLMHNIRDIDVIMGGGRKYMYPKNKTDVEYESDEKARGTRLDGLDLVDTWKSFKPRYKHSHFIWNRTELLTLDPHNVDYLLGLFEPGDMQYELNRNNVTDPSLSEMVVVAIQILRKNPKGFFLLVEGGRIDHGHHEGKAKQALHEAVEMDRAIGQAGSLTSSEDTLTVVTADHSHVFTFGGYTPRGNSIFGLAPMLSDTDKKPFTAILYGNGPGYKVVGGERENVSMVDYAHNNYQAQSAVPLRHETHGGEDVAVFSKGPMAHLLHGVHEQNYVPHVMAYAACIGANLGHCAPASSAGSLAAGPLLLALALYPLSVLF
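Control set: EDTA negative control, DMSO positive control / Assay system: human TNAP / Quantity: TNAP 1/800 final / Evaluation: TNAP activation factor scaled between EDTA and DMSO control wells / Measured by: luminescent substrate turnover signal / Compound dosing: one dose, 20 µM / Times: 30 min enzyme reaction at room temperature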
WT yeast gro inh – growth inhibition of WT yeast, mitochondrial fusion screen; mitochondrial fusion phenotypic screen, WT strain; inhibition, % at 10 µM; 2.1% of 190,000 active; in the data active = inhibition above about 58%; tested in S. cerevisiae
TNAP inh hiacc – blocks human TNAP under high phosphate acceptor concentration; P05186; purified TNAP, CDP-star luminescence, 1 M DEA; inhibition, % at 20 µM; 0.03% of 200,000 active; AID 1135;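 active = over 50% inhibition of tissue-nonspecific alkaline phosphatase at 20 µM in the single-dose screen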;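 also: plate controls were DMSO wells for no effect and EDTA-quenched wells as full inhibition for full effect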
TNAP inh noacc – inhibitors of human TNAP without phosphate acceptor | inhibition, % at 20 µM | 0.26% of 200,000 active | P05186 | purified TNAP, CDP-star luminescence, 30 min;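 active = tissue-nonspecific alkaline phosphatase inhibition above about 50% at 20 µM in the single-dose screen, limit read from the data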;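 also: 0% = DMSO negative control and 100% = EDTA positive control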
Numbers without * were called inactive. An excerpt weighted towards active compounds, which were near 2.6% of everything screened.

SMILES	Arbovirus inh	TNAP act hiacc	WT yeast gro inh	TNAP inh hiacc	TNAP inh noacc
CC(C)(C)n1nnnc1C(c1ccc(C(F)(F)F)cc1)N(Cc1ccccc1)Cc1ccco1 (stereo not given)	0.3	1	-2.3	-1.3	-4.5
O=C(O)c1cc(-c2ccccc2Cl)n[nH]1	11.2	0.9	-1.9	10.5	96.2*
CCCN(Cc1ccccc1)C(=S)Nc1ccc(SC(F)F)cc1	-11.4	1	70.5*	-2.8	-12.6
O=C(Nc1nc(-c2ccccc2)cs1)c1ccc(Br)o1	-12.7	1	63.2*	-0.4	-2.1
OCCCNC(=S)Nc1ccc(Oc2ccccc2)cc1	-5.9	1.1	-1.2	-5.4	-6.8
O=C(COc1ccc(Cl)cc1Cl)NC(=O)N1CCCCC1	3.6	1.1	20.9	-5.6	-5.4
CCC1Oc2ccc(C)cc2N(CC(=O)N(Cc2ccc(C)o2)C2CCCC2)C1=O (stereo not given)	-19.0	1	64.8*	1.1	-4.4
S=C(NCCc1ccccc1)NC1CCCCCC1	29.1	1	68.2*	-0.7	-0.8
O=C(NCc1ccccc1)/C(=C/c1ccc(OC(F)F)cc1)c1ccccc1	-12.6	1	62.8*	1.0	-6.2
Cc1cc(C)c(Cc2c(C)nc3c(C(=O)NCc4ccco4)cnn3c2C)c(C)c1	-29.1	1.1	62.7*	-9.5	25.5
COc1ccc(S(=O)(=O)N/N=c2\oc3c(OC)cccc3cc2S(=O)(=O)c2ccc(C)cc2)cc1OC	6.1	0.9	-11.3	9.4	5.5
O=S(=O)(O)c1nc2ccccc2n1Cc1ccccc1	5.3	1	1.9	-1.5	-9.8
COc1ccc2nc(NC(=O)c3cccc(OCc4c(C)noc4C)c3)sc2c1	-16.1	1	73.5*	-4.1	-5.8
O=C1CC(N2CCN(c3ccc(C(=O)c4ccc(F)cc4)cc3)CC2)C(=O)N1 (stereo not given)	11.4	1	13.9	-0.3	-3.6
COC(=O)C1CSC(C(=O)OC)N1C(=O)CN1CCN(c2ccc(OC)cc2)CC1 (stereo not given)	7.1	1	-0.5	-3.9	-8.2
CC1CCCN(C(=O)Cc2cn(Cc3cccc(Cl)c3)c3ccccc23)C1 (stereo not given)	-38.1	1	72.6*	-3.2	-13.7
O=C(c1ccc(Cl)cc1)c1c[nH]c(C(=O)C(Cl)(Cl)Cl)c1	-40.5	1	82.5*	-2.3	-7.9
Cc1ccc(CNC(=O)C(Cc2ccccc2)NS(=O)(=O)c2ccc(Br)s2)cc1 (stereo not given)	-20.4	1	81.0*	-4.0	-9.6
S=C(NCc1ccco1)Nc1cc(-c2ccccc2)[nH]n1	3.8	1.1	64.2*	-5.5	-7.5
Cc1cc(C)nc(/N=C(\N)Nc2ccc(S(=O)(=O)Nc3nccc(C)n3)cc2)n1	-3.9	1.1	-0.5	-6.8	-8.6
C(=N\n1cnnc1)/c1cccc(Oc2ccccc2)c1	-2.4	1	45.9	-4.0	-0.5
COc1ccc(OCC(=O)N/N=C2/C=C(C)CC2)cc1	-1.0	1	-5.0	2.6	-8.3
O=C(Nc1ncccc1O)c1cccc(S(=O)(=O)N2CCc3ccccc32)c1	-0.5	1	69.2*	-2.2	-10.0
Cc1ccc(C)c(NC(=S)NCc2ccc3[nH]c4c(c3c2)CCCC4)c1	-34.5	1	79.6*	-1.2	-14.0
CC(C)(C)n1nnnc1C(c1ccc(F)cc1)N(Cc1ccc(F)cc1)Cc1ccco1 (stereo not given)	-14.2	1	58.6*	0.3	-1.2
SMILES	Arbovirus inh	TNAP act hiacc	WT yeast gro inh	TNAP inh hiacc	TNAP inh noacc
O=C(c1ccccn1)N1CC=C(c2ccccc2)CC1	2.8	1.1	-8.4	-5.0	-12.9
O=C1Nc2ccc(Cl)cc2[C@@](C#CC2CC2)(C(F)(F)F)O1	-21.9	1	82.3*	-1.3	1.0
OC(CNCC1(N2CCCCC2)CCCCC1)COc1ccc(Cl)cc1Cl (stereo not given)	30.2*	1.1	21.6	-6.8	-6.6
O=C(CSC1CC(=O)N(c2ccc(C(=O)O)cc2)C1=O)Nc1ccc(Cl)cc1 (stereo not given)	12.9	1	-13.4	-0.4	-20.8
O=C(CSCc1ccc(C(=O)O)cc1)Nc1ccccc1	1.5	1	4.1	0.4	-4.2
CCS(=O)(=O)N1Cc2ccccc2CC1C(=O)OCC(=O)Nc1ccc(C)cc1 (stereo not given)	2.8	1	2.2	-2.4	2.3
CCn1c(-c2cc(-c3cc(C)ccc3C)nc3ccccc23)n[nH]c1=S	5.7	1	-4.2	-3.1	5.2
COc1ccc(C(=O)n2ccc(C)n2)cc1Br	1.2	1	6.0	-0.7	-6.7
Nc1nc(-c2ccc(Br)cc2)cs1	-2.5	1	22.8	-1.9	-7.7
COc1ccc(/C=C2\SC(=S)N(CC(=O)OCC(=O)Nc3ccc(C)cc3Cl)C2=O)cc1	1.2	1	3.3	-0.8	-0.7
O=C(CS(=O)(=O)c1ccccc1)Nc1nc(-c2ccccc2)cs1	-0.4	1	19.4	-2.6	-9.0
Cc1cc(C)n(CC(O)CN2c3ccccc3Sc3ccccc32)n1 (stereo not given)	-7.1	1.1	72.7*	-5.8	6.5
CC(C)n1nnnc1-c1cc(Cl)cc(Cl)c1	-4.5	1	-3.5	-4.8	-9.8
CCCN1CCN(c2ncnc3scc(C4COc5ccccc5O4)c23)CC1 (stereo not given)	0.7	1	58.4*	-1.4	-2.9
CCN1CCN(CC(=O)Nc2ccc(Cl)c(S(=O)(=O)N(C)C)c2)CC1	4.0	1.1	-40.1	-5.4	-10.9
O=[N+]([O-])c1ccc(Nc2c3ccccc3nc3ccccc23)cc1	-33.6	0.8	77.2*	18.6	10.1
COc1cccc(NC(=S)NC(C)c2ccc(OC)c(OC)c2)c1 (stereo not given)	-5.6	1	8.3	-3.9	-11.8
O=C(c1ccc(F)cc1)C(CN1CCOCC1)c1ccccc1 (stereo not given)	-44.8	1.1	81.1*	-8.3	-7.0
Cc1ccc(-n2cc(C(=O)c3ccc(F)cc3)nn2)cc1Cl	-9.1	1	68.4*	-4.6	-15.2
COc1ccc(/C=C/C(=O)c2cc(Br)ccc2O)cc1OC	3.1	1	-24.7	0.3	-0.5
COC(=O)c1ccccc1NC(=O)/C=C/c1cc(OC)c(OC)c(OC)c1	27.4	1	2.1	-2.3	-13.2
Cc1cnc(C(=O)Oc2c(C)ccc(C)c2C)cn1	-1.5	1	-8.4	-4.9	-10.9
O=C1/C(=C/c2ccc(O)c(O)c2)SC(=S)N1Nc1ccccc1	-18.7	0.1	7.5	88.4*	93.7*
COc1cc(/C=C2/SC(=S)N(CC3CCCO3)C2=O)ccc1O (stereo not given)	7.2	0.4	25.0	55.8*	36.2
Cc1cc(N/N=C/c2ccccc2Br)nc2ccccc12	6.6	1	70.1*	-4.4	-2.5
